Data as given in ChEMBL document CHEMBL1932953, “New anthranilic acid based antagonists with high affinity and selectivity for the human cholecystokinin receptor 1 (hCCK1-R)” (J Med Chem, 2011).
Active and inactive are the calls of the source. The rule behind the calls is not given here.

Columns and labels:
[1] = Displacement of [125I]-BH-CCK8 from CCK2 receptor in Hartley guinea pig cerebral cortex after 120 hrs by gamma-counting; type: tissue-based, Cavia porcellus; conditions: in the assay text read “after 120 mins” for “after 120 hrs”
Method in brief: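 Cortical membranes (0.5 mg protein/ml) are incubated with 25 pM [125I]BH-CCK-8 for 120 min at 25 °C. The buffer is 10 mM Hepes, 118 mM NaCl, 4.7 mM KCl, 5 mM MgCl2, 1 mM EGTA, pH 6.5, with 0.2 mg/mL bacitracin. Samples are vacuum-filtered on GF/B and gamma-counted, with nonspecific binding defined with 1 μM CCK-8. IC50 comes from curve fitting, or ISB% is taken at the top concentration tested.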

[2] = molecular target: T1, Cholecystokinin receptor type A (Rattus norvegicus, UniProt P30551); assay: Displacement of [125I]-BH-CCK8 from CCK1 receptor in Sprague-Dawley rat pancreatic acini after 120 hrs by gamma-counting; conditions: in the assay text read “after 30 mins” for “after 120 hrs”
T1 sequence (P30551 whole entry): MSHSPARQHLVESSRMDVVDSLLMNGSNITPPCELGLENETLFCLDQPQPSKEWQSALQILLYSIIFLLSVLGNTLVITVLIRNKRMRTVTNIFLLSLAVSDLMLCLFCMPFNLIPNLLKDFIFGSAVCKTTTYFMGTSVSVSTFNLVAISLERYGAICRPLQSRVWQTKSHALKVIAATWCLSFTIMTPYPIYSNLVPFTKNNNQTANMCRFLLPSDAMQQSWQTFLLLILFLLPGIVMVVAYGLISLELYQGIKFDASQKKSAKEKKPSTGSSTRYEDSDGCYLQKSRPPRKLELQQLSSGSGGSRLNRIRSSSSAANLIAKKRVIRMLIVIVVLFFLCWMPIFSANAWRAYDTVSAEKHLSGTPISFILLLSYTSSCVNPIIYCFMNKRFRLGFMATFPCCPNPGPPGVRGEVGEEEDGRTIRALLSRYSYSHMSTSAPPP
Method in brief: (§1)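 Rats fasted 18–24 h with free water. Acini isolated by enzymatic digestion are incubated with 25 pM [125I]BH-CCK-8 and competitors at 37 °C for 30 min in a shaking bath. Ice-cold Hepes-Ringer pH 7.4 is added, the tubes are centrifuged 5 min at 12500g, and pellet radioactivity is counted. IC50 comes from curve fitting, or ISB% is taken at the top concentration tested.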

[3] = Apparent selectivity index, ratio of IC50 for CCK2 receptor in Hartley guinea pig cerebral cortex to IC50 for CCK1 receptor in Sprague-Dawley rat pancreatic acini; type: tissue-based
[4] = molecular target: T2, Cholecystokinin receptor type A (Homo sapiens, UniProt P32238); assay: Displacement of [125I]BH-(Thr,-Nle)-CCK-9 from human CCK1 receptor expressed in COS-7 cells after 60 mins by gamma counting; type: cell-based
T2 sequence (P32238 whole entry): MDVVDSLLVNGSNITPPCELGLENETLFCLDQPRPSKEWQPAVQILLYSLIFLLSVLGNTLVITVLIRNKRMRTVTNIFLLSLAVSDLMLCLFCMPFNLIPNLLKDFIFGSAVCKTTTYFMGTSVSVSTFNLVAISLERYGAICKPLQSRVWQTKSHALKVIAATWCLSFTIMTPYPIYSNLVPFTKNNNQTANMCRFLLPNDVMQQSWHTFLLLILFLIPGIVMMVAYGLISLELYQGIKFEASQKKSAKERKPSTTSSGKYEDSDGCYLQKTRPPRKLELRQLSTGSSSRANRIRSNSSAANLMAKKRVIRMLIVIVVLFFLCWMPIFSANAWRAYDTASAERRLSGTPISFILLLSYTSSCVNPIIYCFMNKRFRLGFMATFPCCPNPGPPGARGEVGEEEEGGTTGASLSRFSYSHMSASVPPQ

[5] = molecular target: T3, Gastrin/cholecystokinin type B receptor (Homo sapiens, UniProt P32239); assay: Displacement of [125I]BH-(Thr,-Nle)-CCK-9 from human CCK2 receptor expressed in COS-7 cells after 60 mins by gamma counting; type: cell-based
T3 sequence (P32239 whole entry): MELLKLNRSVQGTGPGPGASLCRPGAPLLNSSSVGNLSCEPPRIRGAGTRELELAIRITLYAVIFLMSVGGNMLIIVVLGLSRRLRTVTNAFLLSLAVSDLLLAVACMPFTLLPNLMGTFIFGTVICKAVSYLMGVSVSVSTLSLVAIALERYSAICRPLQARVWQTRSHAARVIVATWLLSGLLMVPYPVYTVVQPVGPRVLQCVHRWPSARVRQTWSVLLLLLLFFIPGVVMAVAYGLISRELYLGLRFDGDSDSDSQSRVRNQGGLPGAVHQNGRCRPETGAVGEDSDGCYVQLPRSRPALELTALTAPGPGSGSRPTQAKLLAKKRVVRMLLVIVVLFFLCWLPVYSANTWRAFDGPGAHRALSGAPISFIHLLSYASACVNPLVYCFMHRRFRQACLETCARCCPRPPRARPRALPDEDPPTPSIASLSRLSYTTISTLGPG

Homo sapiens = species: Homo sapiens; assay: Apparent selectivity index, ratio of Ki for human CCK2 receptor to Ki for human CCK1 receptor
[6] = Antagonist activity at CCK1 receptor in Hartley guinea pig gall bladder assessed as inhibition of CCK8-induced contraction; type: functional, tissue-based, Cavia porcellus
Method in brief: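 Circular smooth-muscle strips (about 3 mm × 15 mm) in Krebs–Henseleit at 32 °C, gassed 95% O2/5% CO2, resting tension 0.5 g, isometric recording. After 60 min equilibration with washes every 15 min, antagonist or vehicle is given 5 min before a submaximal (70–80%) CCK-8 concentration. Response is % inhibition of contraction, and IC50 comes from the regression line.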

[7] = molecular target: T4, Cholecystokinin receptor type A (Homo sapiens) (UniProt P32238); assay: Antagonist activity at human CCK1 receptor expressed in COS7 cells assessed as inhibition of (Thr,Nle)-CCK9-induced inositol phosphate production using myo-2-[3H]inositol after 60 mins by scintillation counting; type: functional, cell-based; conditions: COS-7
T4 sequence (whole entry): T2 sequence (P32238 whole entry)
Method in brief: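 COS-7 cells transiently transfected (DEAE-dextran) with receptor cDNA are labelled overnight with 2 μCi/ml myo-2-[3H]inositol. They are preincubated 30 min in DMEM with 20 mM LiCl at 37 °C, then incubated 60 min at 37 °C in PI buffer pH 7.45 with ligands at various concentrations. Inositol phosphates are separated on Dowex AG 1-X8 formate columns and counted by β scintillation.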

Cavia porcellus [8] = species: Cavia porcellus; assay: Displacement of [125I]-BH-CCK8 from CCK2 receptor in Hartley guinea pig cerebral cortex at 30 uM […] by gamma-counting; type: tissue-based
[9] = molecular target: T2, Cholecystokinin receptor type A; assay: Displacement of [3H]-SR-27897 from wild type human CCK1 receptor expressed in COS7 cells after 60 mins […]; type: cell-based, COS-7
Method in brief: (§2)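 Wild-type or mutant receptor cDNA in pRFE-Neo (2 μg/plate) was transiently transfected into COS-7 cells by modified DEAE-dextran, and cells were replated 24 h later. After about 24 h more, cells were incubated 60 min at 37 °C in DMEM with 0.1% BSA, 1.83 nM [3H]SR-27,897 and competitors. Cells were washed in cold PBS with 2% BSA, lysed in 0.1 N NaOH, and counted by scintillation. Values are mean ± SEM, at least three experiments in duplicate.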

[10] = molecular target: Cholecystokinin receptor type A (Homo sapiens, UniProt P32238, W39A); assay: Displacement of [3H]-SR-27897 from human CCK1 W39A mutant receptor expressed in COS7 cells after 60 mins […]; type: cell-based, COS-7; method in brief: as §2
Chain of Cholecystokinin receptor type A (Homo sapiens, UniProt P32238, W39A) (P32238 whole entry W39A): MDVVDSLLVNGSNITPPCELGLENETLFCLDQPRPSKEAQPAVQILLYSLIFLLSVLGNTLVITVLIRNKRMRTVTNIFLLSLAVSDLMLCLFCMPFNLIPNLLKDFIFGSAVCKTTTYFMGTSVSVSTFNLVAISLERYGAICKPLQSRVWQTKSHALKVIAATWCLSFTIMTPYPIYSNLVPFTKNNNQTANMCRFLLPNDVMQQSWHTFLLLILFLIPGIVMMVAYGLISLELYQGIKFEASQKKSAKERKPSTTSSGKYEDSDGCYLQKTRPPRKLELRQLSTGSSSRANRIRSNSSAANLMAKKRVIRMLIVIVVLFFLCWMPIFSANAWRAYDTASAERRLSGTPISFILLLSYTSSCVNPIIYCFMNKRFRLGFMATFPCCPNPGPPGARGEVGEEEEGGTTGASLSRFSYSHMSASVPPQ

[11] = molecular target: Cholecystokinin receptor type A (Homo sapiens, UniProt P32238, F107A); assay: Displacement of [3H]-SR-27897 from human CCK1 F107A mutant receptor expressed in COS7 cells after 60 mins […]; type: cell-based, COS-7; method in brief: as §2
Chain of Cholecystokinin receptor type A (Homo sapiens, UniProt P32238, F107A) (P32238 whole entry F107A): as the sequence (P32238 whole entry W39A) above, with A39W, F107A counted along it

[12] = molecular target: Cholecystokinin receptor type A (Homo sapiens, UniProt P32238, M195A); assay: Displacement of [3H]-SR-27897 from human CCK1 M195A mutant receptor expressed in COS7 cells after 60 mins […]; type: cell-based, COS-7; method in brief: as §2
Chain of Cholecystokinin receptor type A (Homo sapiens, UniProt P32238, M195A) (P32238 whole entry M195A): as the sequence (P32238 whole entry W39A) above, with A39W, M195A counted along it

[13] = molecular target: Cholecystokinin receptor type A (Homo sapiens, UniProt P32238, R197A); assay: Displacement of [3H]-SR-27897 from human CCK1 R197A mutant receptor expressed in COS7 cells after 60 mins […]; type: cell-based, COS-7; method in brief: as §2
Chain of Cholecystokinin receptor type A (Homo sapiens, UniProt P32238, R197A) (P32238 whole entry R197A): as the sequence (P32238 whole entry W39A) above, with A39W, R197A counted along it

[14] = molecular target: Cholecystokinin receptor type A (Homo sapiens, UniProt P32238, R336A); assay: Displacement of [3H]-SR-27897 from human CCK1 R336A mutant receptor expressed in COS7 cells after 60 mins […]; type: cell-based, COS-7; method in brief: as §2
Chain of Cholecystokinin receptor type A (Homo sapiens, UniProt P32238, R336A) (P32238 whole entry R336A): as the sequence (P32238 whole entry W39A) above, with A39W, R336A counted along it

[15] = molecular target: Cholecystokinin receptor type A (Homo sapiens, UniProt P32238, F330A); assay: Displacement of [3H]-SR-27897 from human CCK1 F330A mutant receptor expressed in COS7 cells after 60 mins […]; type: cell-based, COS-7; method in brief: as §2
Chain of Cholecystokinin receptor type A (Homo sapiens, UniProt P32238, F330A) (P32238 whole entry F330A): as the sequence (P32238 whole entry W39A) above, with A39W, F330A counted along it

[16] = molecular target: Cholecystokinin receptor type A (Homo sapiens, UniProt P32238, I352A); assay: Displacement of [3H]-SR-27897 from human CCK1 I352A mutant receptor expressed in COS7 cells after 60 mins […]; type: cell-based, COS-7; method in brief: as §2
Chain of Cholecystokinin receptor type A (Homo sapiens, UniProt P32238, I352A) (P32238 whole entry I352A): as the sequence (P32238 whole entry W39A) above, with A39W, I352A counted along it

[17] = molecular target: T2, Cholecystokinin receptor type A; assay: Displacement of [125I]-BH-JMV-179 from wild type human CCK1 receptor expressed in COS7 cells after 60 mins by gamma counting; type: cell-based, COS-7
Method in brief: (§3)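 Transiently transfected COS-7 cells (DMEM, 5% FCS, 37 °C, 5% CO2) were given 2 μg/plate pRFE-Neo vector carrying wild-type or mutant receptor cDNA by modified DEAE-dextran, then replated after 24 h. About 24 h later, cells were washed (PBS pH 6.95, 0.1% BSA) and incubated 60 min at 37 °C with 71 pM 125I-BH-(Thr,Nle)CCK-9 ± competitors. After cold washes, cells were lysed in 0.1 N NaOH and gamma-counted.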

[18] = molecular target: Cholecystokinin receptor type A (Homo sapiens, UniProt P32238, N333A); assay: Displacement of [125I]-BH-JMV-179 from human CCK1 receptor N333A mutant expressed in COS7 cells after 60 mins by gamma counting; type: cell-based, COS-7; method in brief: as §3
Chain of Cholecystokinin receptor type A (Homo sapiens, UniProt P32238, N333A) (P32238 whole entry N333A): as the sequence (P32238 whole entry W39A) above, with A39W, N333A counted along it

Cavia porcellus [19] = assay: Inhibition of CCK8-induced gall bladder contraction in iv dosed Hartley guinea pig administered 2 mins before CCK8 challenge; type: functional; conditions: read-out: ID50 (the source's name)
Method in brief: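 Male Hartley guinea pigs (400–450 g) are fasted 48 h and anaesthetised with urethane 1.5 g/kg ip. Jugular vein and trachea are cannulated. Test agents are given iv at different doses 2 min before CCK-8 10 ng/kg iv. The read-out is % reduction of contraction area, and […] comes from the regression of inhibition against log dose.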

[20] = molecular target: T5, Cholecystokinin receptor type A (Rattus norvegicus) (UniProt P30551); assay: Displacement of [125I]-BH-CCK8 from CCK1 receptor in Sprague-Dawley rat pancreatic acini at 3 uM after 120 hrs by gamma-counting; conditions: in the assay text read “after 30 mins” for “after 120 hrs”; method in brief: as §1
T5 sequence (whole entry): T1 sequence (P30551 whole entry)

[21] = molecular target: T5, Cholecystokinin receptor type A (Rattus norvegicus); assay: Displacement of [125I]-BH-CCK8 from CCK1 receptor in Sprague-Dawley rat pancreatic acini at 10 uM after 120 hrs by gamma-counting; conditions: in the assay text read “after 30 mins” for “after 120 hrs”; method in brief: as §1

O=C(Nc1ccccc1C(=O)NC(CCc1ccccc1)C(=O)O)c1cc2ccccc2[nH]1 (racemic)
IC50 ([1]; read-out: IC50): 5100 nM
IC50 [2]: 15.7 nM
Ratio IC50 [3]: 324
Ki [4]: 3.9 nM
Ki [5]: 15300 nM
Ratio Ki (Homo sapiens): 3900
IC50 [6]: 48.9 nM
inhibition [7]: Active

O=C(Nc1ccccc1C(=O)NC(CCCc1ccccc1)C(=O)O)c1cc2ccccc2[nH]1 (racemic)
IC50 ([1]; read-out: IC50): 600 nM
IC50 [2]: 107 nM
Ratio IC50 [3]: 6

O=C(Nc1ccccc1C(=O)NC(CCc1ccccc1)C(=O)NO)c1cc2ccccc2[nH]1 (racemic)
IC50 [2]: 419 nM
inhibition (Cavia porcellus [8]): 37%

O=C(Nc1ccccc1C(=O)N[C@H](CCc1ccccc1)C(=O)O)c1cc2ccccc2[nH]1
IC50 ([1]; read-out: IC50): 3800 nM
IC50 [2]: 9.5 nM
Ki [4]: 2.3 nM
Ki [5]: 1000 nM
IC50 [6]: 43.9 nM
inhibition [7]: Active
Ki [9]: 5.8 nM
Ki [10]: 3.7 nM
Ki [11]: 3.8 nM
Ki [12]: 7.6 nM
Ki [13]: 19.6 nM
Ki [14]: 522 nM
Ki [15]: 4.9 nM
Ki [16]: 39.1 nM
Ki [17]: 0.32 nM
Ki [18]: 5 nM
ED50 (Cavia porcellus [19]): 0.35 µmol/kg

NC(=O)C(CCc1ccccc1)NC(=O)c1ccccc1NC(=O)c1cc2ccccc2[nH]1 (racemic)
inhibition [20]: inactive

O=C(Nc1ccccc1C(=O)NC(CCCCc1ccccc1)C(=O)O)c1cc2ccccc2[nH]1 (racemic)
inhibition [21]: 39%

CCOC(=O)C(CCc1ccccc1)NC(=O)c1ccccc1NC(=O)c1cc2ccccc2[nH]1 (racemic)
IC50 [1]: Not Active
inhibition [20]: 24%

O=C(Nc1ccccc1NC(=O)C(CCc1ccccc1)C(=O)O)c1cc2ccccc2[nH]1 (racemic)
IC50 ([1]; read-out: IC50): 6200 nM
IC50 [2]: 717 nM
Ratio IC50 [3]: 8

CC(CCc1ccccc1)NC(=O)c1ccccc1NC(=O)c1cc2ccccc2[nH]1 (racemic)
IC50 [1]: Not Active
inhibition [21]: 36%

O=C(Nc1ccccc1C(=O)N[C@@H](CCc1ccccc1)C(=O)O)c1cc2ccccc2[nH]1
IC50 ([1]; read-out: IC50): 7900 nM
IC50 [2]: 313 nM
Ki [4]: 973 nM
Ki [5]: 1000 nM
IC50 [6]: 420 nM
inhibition [7]: Active

O=C(Nc1ccccc1C(=O)NC(Cc1ccccc1)C(=O)O)c1cc2ccccc2[nH]1 (racemic)
IC50 ([1]; read-out: IC50): 16400 nM
Ratio IC50 [3]: 83
Ki [4]: 59.8 nM
Ki [5]: 22000 nM
Ratio Ki (Homo sapiens): 368

O=C(Nc1ccccc1C(=O)NC(C(=O)O)c1ccccc1)c1cc2ccccc2[nH]1 (racemic)
IC50 [2]: 317 nM
